Source: ChEMBL document CHEMBL2331184, “The synthesis and SAR of calcitonin gene-related peptide (CGRP) receptor antagonists derived from tyrosine surrogates. Part 2” (Bioorg Med Chem Lett, 2013)
Calls of active or inactive are those of the source. The rule behind the calls is not given here.

Target: T1, Nuclear receptor subfamily 1 group I member 2 (Homo sapiens, UniProt O75469)
T1 sequence (O75469 whole entry): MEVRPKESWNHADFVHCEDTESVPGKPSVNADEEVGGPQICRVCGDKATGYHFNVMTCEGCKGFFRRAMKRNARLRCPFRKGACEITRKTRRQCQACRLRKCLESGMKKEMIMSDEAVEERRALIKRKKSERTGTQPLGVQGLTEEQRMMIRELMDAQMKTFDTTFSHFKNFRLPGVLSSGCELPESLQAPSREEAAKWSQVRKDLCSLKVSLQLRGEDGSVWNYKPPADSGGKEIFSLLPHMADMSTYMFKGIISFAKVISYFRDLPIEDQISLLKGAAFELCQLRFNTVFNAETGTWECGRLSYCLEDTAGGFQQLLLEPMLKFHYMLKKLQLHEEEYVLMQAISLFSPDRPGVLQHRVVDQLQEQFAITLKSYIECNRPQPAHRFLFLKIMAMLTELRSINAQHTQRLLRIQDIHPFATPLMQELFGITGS
Test: Activation of PXR (unknown origin)
Conditions: not given

SMILES	Activity
Cc1cc(C[C@@H](NC(=O)N2CCC(N3Cc4ccccc4NC3=O)CC2)C(=O)N2CCC(N3CCCCC3)CC2)cc2cn[nH]c12.Cl	Not Active

Tested on: Salmonella typhimurium
Test: Genotoxicity in Salmonella typhimurium by Ames test
Type: toxicity, organism-based
Conditions: salmonella enterica subsp. enterica serovar typhimurium

SMILES	Activity
Cc1cc(C[C@@H](NC(=O)N2CCC(N3Cc4ccccc4NC3=O)CC2)C(=O)N2CCC(N3CCCCC3)CC2)cc2cn[nH]c12.Cl	Non-toxic

Tested on: not listed separately
Test: Tmax in rabbit at 0.6 mg/kg administered intranasally
Type: ADME, organism-based, Oryctolagus cuniculus
Set-up: dose 0.6 mg/kg
Conditions: in vivo, inhaled or intranasal
How it was run: (§1)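 Rabbits were dosed intranasally with a spray of a 10 mg/mL aqueous solution of the HCl salt, at 0.6 mg/kg. […] Intranasal bioavailability was derived from these plasma levels.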

SMILES	Tmax [min]
Cc1cc(C[C@@H](NC(=O)N2CCC(N3Cc4ccccc4NC3=O)CC2)C(=O)N2CCC(N3CCCCC3)CC2)cc2cn[nH]c12.Cl	10

Tested on: not listed separately
Test: Bioavailability in rabbit at 0.6 mg/kg administered intranasally
Type: ADME, organism-based, Oryctolagus cuniculus
Conditions: in vivo, inhaled or intranasal
How it was run: as §1

SMILES	bioavailability [%]
Cc1cc(C[C@@H](NC(=O)N2CCC(N3Cc4ccccc4NC3=O)CC2)C(=O)N2CCC(N3CCCCC3)CC2)cc2cn[nH]c12.Cl	42

Tested on: not listed separately
Test: Aqueous solubility of the compound at pH 4.0 to 6.2
Type: physicochemical
Conditions: aqueous solution

SMILES	solubility [mg/mL]
Cc1cc(C[C@@H](NC(=O)N2CCC(N3Cc4ccccc4NC3=O)CC2)C(=O)N2CCC(N3CCCCC3)CC2)cc2cn[nH]c12.Cl	13

Tested on: not listed separately
Test: Plasma concentration in marmoset at 0.03 g/kg, sc after 60 mins
Type: ADME, organism-based, Callithrix jacchus
Conditions: 30 mg/kg
How it was run: (§2)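 Marmosets were anesthetized. Facial blood flow was raised by iv haCGRP (10 µg/kg) given at −30, 15, 60 and 105 min and read by laser Doppler flowmetry. The antagonist (racemate) was given SC at 0 min and compared with vehicle-treated animals, n = 5. Plasma levels were taken at 15, 60 and 105 min.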

SMILES	concentration at 1 h [nM]
Cc1cc(CC(NC(=O)N2CCC(N3Cc4ccccc4NC3=O)CC2)C(=O)N2CCC(N3CCCCC3)CC2)cc2cn[nH]c12 (racemic)	13

Tested on: not listed separately
Test: Plasma concentration in marmoset at 0.03 g/kg, sc after 105 mins
Type: ADME, organism-based, Callithrix jacchus
Conditions: 30 mg/kg
How it was run: as §2

SMILES	concentration at 1.75 h [nM]
Cc1cc(CC(NC(=O)N2CCC(N3Cc4ccccc4NC3=O)CC2)C(=O)N2CCC(N3CCCCC3)CC2)cc2cn[nH]c12 (racemic)	11

Tested on: not listed separately
Test: Plasma concentration in marmoset at 0.03 g/kg, sc after 15 mins
Type: ADME, organism-based, Callithrix jacchus
Conditions: 30 mg/kg
How it was run: as §2

SMILES	concentration at 0.25 h [nM]
Cc1cc(CC(NC(=O)N2CCC(N3Cc4ccccc4NC3=O)CC2)C(=O)N2CCC(N3CCCCC3)CC2)cc2cn[nH]c12 (racemic)	4.7

Tested on: Callithrix jacchus
Test: Inhibition of CGRP-induced increases in marmoset facial blood flow at 0.03 g/kg, sc after 60 to 105 mins by doppler flowmetry
Type: functional, organism-based
Conditions: not given
How it was run: as §2

SMILES	inhibition
Cc1cc(CC(NC(=O)N2CCC(N3Cc4ccccc4NC3=O)CC2)C(=O)N2CCC(N3CCCCC3)CC2)cc2cn[nH]c12 (racemic)	Active

Tested on: not listed separately
Test: Reversal of CGRP-induced dilation on human intracranial arteries
Type: functional, Artery
Conditions: not given
How it was run: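 Ex vivo human intracranial artery rings were mounted between two wire hooks on a force transducer to record tone. Rings were precontracted with 10 mM KCl and fully dilated with 1 nM haCGRP. Dilation was then reversed by cumulative half-log additions of antagonist.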

SMILES	EC50 [nM]
Cc1cc(C[C@@H](NC(=O)N2CCC(N3Cc4ccccc4NC3=O)CC2)C(=O)N2CCC(N3CCCCC3)CC2)cc2cn[nH]c12	0.05
O=C(N[C@H](Cc1ccc2[nH]ncc2c1)C(=O)N1CCC(N2CCCCC2)CC1)N1CCC(N2Cc3ccccc3NC2=O)CC1	1.2

Target: Calcitonin gene-related peptide type 1 receptor (Homo sapiens) (UniProt Q16602)
Sequence (Q16602 whole entry): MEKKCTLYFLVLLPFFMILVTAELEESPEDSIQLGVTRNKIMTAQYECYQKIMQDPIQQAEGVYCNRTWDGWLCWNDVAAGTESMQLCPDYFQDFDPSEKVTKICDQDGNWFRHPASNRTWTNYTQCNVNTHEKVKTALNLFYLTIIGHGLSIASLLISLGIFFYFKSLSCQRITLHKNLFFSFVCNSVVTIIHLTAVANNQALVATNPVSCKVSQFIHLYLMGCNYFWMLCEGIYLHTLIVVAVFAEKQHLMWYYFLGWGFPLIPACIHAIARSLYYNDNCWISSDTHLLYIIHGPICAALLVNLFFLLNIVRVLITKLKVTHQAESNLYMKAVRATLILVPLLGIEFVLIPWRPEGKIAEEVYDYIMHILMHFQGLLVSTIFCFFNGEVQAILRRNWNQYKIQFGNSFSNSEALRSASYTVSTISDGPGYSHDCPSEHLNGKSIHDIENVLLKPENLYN
Test: (§3) Antagonist activity at CGRP receptor in human SK-N-MC cells assessed as inhibition of […]-induced cAMP production
Type: functional, cell-based
Conditions: not given
How it was run: (§4)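 Concentration-dependent inhibition of CGRP-stimulated cAMP production measured in SK-N-MC cells expressing the human CGRP receptor. Value reported as EC50.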

SMILES	inhibition
Cc1cc(CC(NC(=O)N2CCC(N3Cc4ccccc4NC3=O)CC2)C(=O)N2CCC(N3CCCCC3)CC2)cc2cn[nH]c12 (racemic)	Active
O=C(N[C@H](Cc1cc(Br)c2[nH]c(=O)oc2c1)C(=O)N1CCC(N2CCCCC2)CC1)N1CCC(N2Cc3ccccc3NC2=O)CC1	Active
Cc1cc(C[C@@H](NC(=O)N2CCC(N3Cc4ccccc4NC3=O)CC2)C(=O)N2CCC(N3CCCCC3)CC2)c(Cl)c2cn[nH]c12	Active
O=C(N[C@H](Cc1cc(I)c2[nH]c(=O)oc2c1)C(=O)N1CCC(N2CCCCC2)CC1)N1CCC(N2Cc3ccccc3NC2=O)CC1	Active
O=C(N[C@H](Cc1cc2oc(=O)[nH]c2cc1Cl)C(=O)N1CCC(N2CCCCC2)CC1)N1CCC(N2Cc3ccccc3NC2=O)CC1	Active
CCc1cc(CC(NC(=O)N2CCC(N3Cc4ccccc4NC3=O)CC2)C(=O)N2CCC(N3CCCCC3)CC2)cc2c(C)n[nH]c12 (racemic)	Active
O=C(N[C@H](Cc1ccc2[nH]ncc2c1)C(=O)N1CCC(N2CCCCC2)CC1)N1CCC(N2Cc3ccccc3NC2=O)CC1	Active

Target: T2, Calcitonin gene-related peptide type 1 receptor (Homo sapiens, UniProt O60894+Q16602)
T2 sequence (Q16602 whole entry, one chain of several): as the sequence (Q16602 whole entry) above
Test: as §3
Type: functional, cell-based
Conditions: not given
How it was run: as §4

SMILES	EC50 [nM]
Cc1cc(C[C@@H](NC(=O)N2CCC(N3Cc4ccccc4NC3=O)CC2)C(=O)N2CCC(N3CCCCC3)CC2)cc2cn[nH]c12	0.017

Target: CYP3A4 (Homo sapiens, UniProt P08684)
Sequence (P08684 whole entry): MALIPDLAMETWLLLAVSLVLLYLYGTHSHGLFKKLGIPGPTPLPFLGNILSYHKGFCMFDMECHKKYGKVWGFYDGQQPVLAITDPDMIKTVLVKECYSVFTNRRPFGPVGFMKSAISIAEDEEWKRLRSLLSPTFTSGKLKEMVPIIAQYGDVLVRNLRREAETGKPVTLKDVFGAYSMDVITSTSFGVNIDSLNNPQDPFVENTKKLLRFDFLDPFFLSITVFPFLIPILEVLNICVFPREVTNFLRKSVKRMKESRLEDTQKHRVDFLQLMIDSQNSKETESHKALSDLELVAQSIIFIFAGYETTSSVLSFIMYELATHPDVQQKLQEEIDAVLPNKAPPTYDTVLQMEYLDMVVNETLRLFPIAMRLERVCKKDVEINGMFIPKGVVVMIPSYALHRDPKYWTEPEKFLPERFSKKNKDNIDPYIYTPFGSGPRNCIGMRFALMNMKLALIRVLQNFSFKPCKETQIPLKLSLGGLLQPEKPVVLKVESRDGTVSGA
Test: (§5) Inhibition of CYP3A4 (unknown origin) using 7-benzyloxy-4-trifluoromethylcoumarin as substrate
Type: ADME
Conditions: probe 7-benzyloxy-4-trifluoromethylcoumarin

SMILES	IC50 [nM]
O=C(N[C@H](Cc1ccc2[nH]ncc2c1)C(=O)N1CCC(N2CCCCC2)CC1)N1CCC(N2Cc3ccccc3NC2=O)CC1	> 40000

Target: T3, Cytochrome P450 3A4 (Homo sapiens, UniProt P08684)
T3 sequence (P08684 whole entry): as above
Test: as §5
Type: ADME
Conditions: not given

SMILES	IC50 [nM]
O=C(N[C@H](Cc1cc(Br)c2[nH]c(=O)oc2c1)C(=O)N1CCC(N2CCCCC2)CC1)N1CCC(N2Cc3ccccc3NC2=O)CC1	> 40000
Cc1cc(C[C@@H](NC(=O)N2CCC(N3Cc4ccccc4NC3=O)CC2)C(=O)N2CCC(N3CCCCC3)CC2)c(Cl)c2cn[nH]c12	3500
O=C(N[C@H](Cc1cc(I)c2[nH]c(=O)oc2c1)C(=O)N1CCC(N2CCCCC2)CC1)N1CCC(N2Cc3ccccc3NC2=O)CC1	32000
O=C(N[C@H](Cc1cc2oc(=O)[nH]c2cc1Cl)C(=O)N1CCC(N2CCCCC2)CC1)N1CCC(N2Cc3ccccc3NC2=O)CC1	> 40000
CCc1cc(CC(NC(=O)N2CCC(N3Cc4ccccc4NC3=O)CC2)C(=O)N2CCC(N3CCCCC3)CC2)cc2c(C)n[nH]c12 (racemic)	> 40000

Target: T3, Cytochrome P450 3A4
Test: Inhibition of CYP3A4 (unknown origin) using 7-benzyloxy-resorufin as substrate
Type: ADME
Conditions: not given

SMILES	IC50 [nM]
O=C(N[C@H](Cc1cc(Br)c2[nH]c(=O)oc2c1)C(=O)N1CCC(N2CCCCC2)CC1)N1CCC(N2Cc3ccccc3NC2=O)CC1	7200
Cc1cc(C[C@@H](NC(=O)N2CCC(N3Cc4ccccc4NC3=O)CC2)C(=O)N2CCC(N3CCCCC3)CC2)c(Cl)c2cn[nH]c12	1600
O=C(N[C@H](Cc1cc(I)c2[nH]c(=O)oc2c1)C(=O)N1CCC(N2CCCCC2)CC1)N1CCC(N2Cc3ccccc3NC2=O)CC1	5500
O=C(N[C@H](Cc1cc2oc(=O)[nH]c2cc1Cl)C(=O)N1CCC(N2CCCCC2)CC1)N1CCC(N2Cc3ccccc3NC2=O)CC1	5000
CCc1cc(CC(NC(=O)N2CCC(N3Cc4ccccc4NC3=O)CC2)C(=O)N2CCC(N3CCCCC3)CC2)cc2c(C)n[nH]c12 (racemic)	6900

Target: T2, Calcitonin gene-related peptide type 1 receptor
Test: Binding affinity to CGRP receptor (unknown origin)
Conditions: not given

SMILES	Ki [nM]
Cc1cc(CC(NC(=O)N2CCC(N3Cc4ccccc4NC3=O)CC2)C(=O)N2CCC(N3CCCCC3)CC2)cc2cn[nH]c12 (racemic)	0.012
O=C(N[C@H](Cc1cc(Br)c2[nH]c(=O)oc2c1)C(=O)N1CCC(N2CCCCC2)CC1)N1CCC(N2Cc3ccccc3NC2=O)CC1	0.023
Cc1cc(C[C@@H](NC(=O)N2CCC(N3Cc4ccccc4NC3=O)CC2)C(=O)N2CCC(N3CCCCC3)CC2)c(Cl)c2cn[nH]c12	0.032
O=C(N[C@H](Cc1cc(I)c2[nH]c(=O)oc2c1)C(=O)N1CCC(N2CCCCC2)CC1)N1CCC(N2Cc3ccccc3NC2=O)CC1	0.055
O=C(N[C@H](Cc1cc2oc(=O)[nH]c2cc1Cl)C(=O)N1CCC(N2CCCCC2)CC1)N1CCC(N2Cc3ccccc3NC2=O)CC1	0.28
Cc1cc(C[C@@H](NC(=O)N2CCC(N3Cc4ccccc4NC3=O)CC2)C(=O)N2CCC(N3CCCCC3)CC2)cc2cn[nH]c12	0.0073
CCc1cc(CC(NC(=O)N2CCC(N3Cc4ccccc4NC3=O)CC2)C(=O)N2CCC(N3CCCCC3)CC2)cc2c(C)n[nH]c12 (racemic)	0.048
